In the array DNA melting data of Ke et al. (doi:10.1101/2024.01.08.574731) one finds folding enthalpy and Tm data, which are given here for 73 sequences.

Data set [1] in a line: folding enthalpy; higher = less favourable; fluorescence melt of hairpins on a sequencing array, two-state fit. The conditions noted are these: sodium 0.088 M. The method, boiled down: (§1)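 Two-state fits, bootstrapped, provided melting temperature and folding enthalpy from Cy3 fluorescence normalised to pre-quench Cy3 and to control constructs. Library hairpins with annealed Cy3 and quencher oligos were imaged on a sequenced MiSeq flow cell in 50 mM Na-HEPES pH 8.0, 25 mM NaCl, at 2.5 °C intervals up to 60 °C. Four replicates were combined with inverse-variance weighting. A 9.35 °C upward shift was applied to fitted temperatures to match UV melts.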

Data set [2] is described as follows: melting temperature; fluorescence melt of hairpins on a sequencing array, two-state fit, raised by 9.35 °C to match UV melts. The conditions noted are these: sodium 0.088 M. The method, boiled down:
as §1

GCAGACCGAAAGGTGTGC (((.(((....))).))): in data set [1], the folding enthalpy was -35.8 kcal/mol. Also, in data set [2], the Tm is 63 °C.
In the same order, the values of GCAGACCGAAAGGTTTGC (((.(((....))).))) are -41.6 kcal/mol and 63.4 °C.
In the same order, the values of GCAGACGAAAGTCTTGC ((((((....))).))) are -27 kcal/mol and 51.3 °C.
In the same order, the values of GCAGACGGAAACATCTGC (((((.(....).))))) are -29.9 kcal/mol and 44.5 °C.
As for GCAGACGGAAACGTCCGC ((.((((....)))).)), the folding enthalpy in data set [1] was -24 kcal/mol. For the same sequence, the Tm in data set [2] turned out to be 52.6 °C.
In the same order, the values of GCAGAGCGAAAGCACTGC ((((.((....)).)))) are -34 kcal/mol and 67.4 °C.
In the same order, the values of GCAGAGCGAAAGCCATGC (((..((....))..))) are -18.9 kcal/mol and 45.7 °C.
In the same order, the values of GCAGAGCGAAAGCTATGC (((.(((....))).))) are -44.8 kcal/mol and 59.7 °C.
In the case of GCAGAGCGAAAGCTTGC (((.(((....)))))), the folding enthalpy in data set [1] is -20.6 kcal/mol. Further, the Tm in data set [2] came to 53.7 °C.
On to GCAGAGCGAAAGCTTGGC ((..(((....)))..)), for which the folding enthalpy in data set [1] was -18.8 kcal/mol. In data set [2], the Tm was 49.5 °C.
In the same order, the values of GCAGAGGGAAACCTCCGC ((.((((....)))).)) are -26 kcal/mol and 44.7 °C.
In the same order, the values of GCAGAGGGAAACCTCTAC (.(((((....))))).) are -14.7 kcal/mol and 35.2 °C.
In the same order, the values of GCAGATGGAAACATTTGC (((.(((....))).))) are -33.7 kcal/mol and 44.5 °C.
As to GCAGCACGAAAGTGTGC (((.(((....)))))), in data set [1], the folding enthalpy was -18.6 kcal/mol. Further, the Tm in data set [2] came to 55.7 °C.
Regarding GCAGCAGGAAACCGCTAC (.(((.(....).))).), the folding enthalpy in data set [1] is -14.6 kcal/mol. In data set [2], the Tm is 28.1 °C.
In the same order, the values of GCAGCCGAAAGGCATTGC ((((((....)))..))) are -15.6 kcal/mol and 41.5 °C.
Consider GCAGCCGAAAGGCTATGC ((((((....)))..))), for which the folding enthalpy in data set [1] was -14 kcal/mol. For the same sequence, the Tm in data set [2] is 47.4 °C.
In the same order, the values of GCAGCGCGAAAGCCCGGC ((.(.((....)).).)) are -17.6 kcal/mol and 39.3 °C.
In the same order, the values of GCAGCGCGAAAGCCGTGC (((..((....))..))) are -15.3 kcal/mol and 43.9 °C.
In the same order, the values of GCAGCGCGAAAGCGACGC ((..(((....)))..)) are -18.4 kcal/mol and 60.7 °C.
Consider GCAGCGCGAAAGCTCCGC ((.(.((....)).).)), for which the folding enthalpy in data set [1] was -11.6 kcal/mol. Also, in data set [2], the Tm worked out at 37.9 °C.
For GCAGCGGCGAAAGCCTGC (((..(((....)))))), in data set [1], the folding enthalpy is -12.9 kcal/mol. Further, the Tm in data set [2] turned out to be 52.2 °C.
In the same order, the values of GCAGCGGGAAACCGCTAC (.(((((....))))).) are -11.3 kcal/mol and 40.2 °C.
In the same order, the values of GCAGCGGGAAACCGTTGC (((.(((....))).))) are -39.4 kcal/mol and 57.9 °C.
In the case of GCAGCGTCGAAAGACTGC (((..(((....)))))), the folding enthalpy in data set [1] was -14 kcal/mol. Further, in data set [2], the Tm came out at 44.4 °C.
In the same order, the values of GCAGCTCGAAAGAGTTGC (((.(((....))).))) are -44.2 kcal/mol and 59.6 °C.
In the same order, the values of GCAGCTGGAAACAACTGC ((((.((....)).)))) are -39.9 kcal/mol and 46.6 °C.
In the same order, the values of GCAGGAACGAAAGTTTGC (((..(((....)))))) are -16.6 kcal/mol and 36 °C.
Take GCAGGCACGAAAGTGTGC (((..(((....)))))): the folding enthalpy in data set [1] is -14.9 kcal/mol. Further, the Tm in data set [2] is 39.1 °C.
On to GCAGGCGAAAGCCACTGC ((((((....)))..))), for which the folding enthalpy in data set [1] was -15.9 kcal/mol. The Tm in data set [2] was found to be 48 °C.
In the same order, the values of GCAGGCGAAAGCCCGTGC ((((((....)))..))) are -13.1 kcal/mol and 43.6 °C.
For GCAGGCGAAAGCCTTGC ((((((....))).))), in data set [1], the folding enthalpy was -17.6 kcal/mol. For the same sequence, in data set [2], the Tm amounted to 59.2 °C.
In the same order, the values of GCAGGCGGAAACGCCCAC (..((((....))))..) are -6.7 kcal/mol and 27.1 °C.
In the same order, the values of GCAGGGACGAAAGTCTGC (((..(((....)))))) are -23 kcal/mol and 47.9 °C.
On to GCAGGGCGAAAGCCCAGC ((.((((....)))).)), for which the folding enthalpy in data set [1] is -19.5 kcal/mol. Also, the Tm in data set [2] is 68.2 °C.
As for GCAGGGCGAAAGCCGCGC ((..(((....)))..)), in data set [1], the folding enthalpy was -22.2 kcal/mol. Besides, in data set [2], the Tm came out at 64.7 °C.
In the same order, the values of GCAGGGCGAAAGCGATGC (((..((....))..))) are -26.1 kcal/mol and 57 °C.
In the same order, the values of GCAGGTGCGAAAGCATGC (((..(((....)))))) are -13.5 kcal/mol and 43.9 °C.
In the same order, the values of GCAGGTGGAAACACCCAC (..((((....))))..) are -10.6 kcal/mol and 32.1 °C.
On to GCAGGTGGAAACGTCTGC ((((..(....)..)))), for which the folding enthalpy in data set [1] was -25.7 kcal/mol. Besides, the Tm in data set [2] came out at 42.5 °C.
Consider GCAGTAGAAATACTGC ((((((....)))))), for which, in data set [1], the folding enthalpy was -34.6 kcal/mol. In data set [2], the Tm was 54.8 °C.
In the same order, the values of GCAGTAGGAAACTATTGC (((.(((....))).))) are -26.9 kcal/mol and 42.6 °C.
In the same order, the values of GCAGTCACGAAAGTGTGC (((..(((....)))))) are -19.5 kcal/mol and 38 °C.
GCAGTCGAAAGACTTGC ((((((....))).))): in data set [1], the folding enthalpy was -22.6 kcal/mol. In addition, the Tm in data set [2] worked out at 50.4 °C.
In the same order, the values of GCAGTCGCGAAAGCGTGC (((..(((....)))))) are -14.2 kcal/mol and 46.1 °C.
In the same order, the values of GCAGTGACGAAAGTCTGC (((..(((....)))))) are -23.8 kcal/mol and 48 °C.
In the same order, the values of GCAGTGCGAAAGCAAAGC ((..(((....)))..)) are -13.3 kcal/mol and 51.3 °C.
As to GCAGTGCGAAAGCAGAGC ((..(((....)))..)), the folding enthalpy in data set [1] is -11.6 kcal/mol. For the same sequence, the Tm in data set [2] is 50.9 °C.
In the same order, the values of GCAGTGCGAAAGCAGCGC ((..(((....)))..)) are -17 kcal/mol and 59.7 °C.
In the same order, the values of GCAGTGCGAAAGCATGC (((.(((....)))))) are -20.4 kcal/mol and 58.7 °C.
In the same order, the values of GCAGTGCGAAAGCATTGC (((.(((....))).))) are -55.4 kcal/mol and 58.9 °C.
As to GCAGTGCGAAAGCGCAGC ((.(.((....)).).)), the folding enthalpy in data set [1] was -14.2 kcal/mol. Also, the Tm in data set [2] came out at 62.3 °C.
In the same order, the values of GCAGTGCGAAAGCGCGGC ((.(.((....)).).)) are -31 kcal/mol and 66.7 °C.
In the same order, the values of GCAGTGCGAAAGCTATGC (((..((....))..))) are -17.1 kcal/mol and 55.1 °C.
Consider GCAGTGGGAAACCACCAC (..((((....))))..), for which the folding enthalpy in data set [1] is -12.2 kcal/mol. The Tm in data set [2] is 30.6 °C.
Regarding GCAGTTCGAAAGAAGTGC (((.(((....))).))), the folding enthalpy in data set [1] is -51 kcal/mol. Also, in data set [2], the Tm was determined as 56.2 °C.
In the same order, the values of GCAGTTGGAAACGATTGC (((.(.(....).).))) are -20.5 kcal/mol and 36.1 °C.
In the same order, the values of GCAGTTTCGAAAGAATGC (((..(((....)))))) are -12.5 kcal/mol and 25.8 °C.
In the same order, the values of GCATAAGGAAACTCATGC ((((.((....)).)))) are -25.2 kcal/mol and 30.7 °C.
With GCATAATCGAAAGATTGC (((..(((....)))))), in data set [1], the folding enthalpy is -18.1 kcal/mol. For the same sequence, in data set [2], the Tm was determined as 37.2 °C.
In the same order, the values of GCATACCCGAAAGGGTGC (((..(((....)))))) are -12.1 kcal/mol and 49.7 °C.
Regarding GCATACCGAAAGGTTGC (((.(((....)))))), the folding enthalpy in data set [1] was -32.3 kcal/mol. Also, in data set [2], the Tm amounted to 54 °C.
In the same order, the values of GCATACGAAAGTAATTGC ((((((....)))..))) are -13.6 kcal/mol and 32.7 °C.
In the same order, the values of GCATACGAAAGTACATGC ((((((....)))..))) are -26.9 kcal/mol and 38.9 °C.
In the same order, the values of GCATACGAAAGTACCTGC ((((((....)))..))) are -13.2 kcal/mol and 26.6 °C.
GCATACGAAAGTAGCTGC ((((((....)))..))): the folding enthalpy in data set [1] is -23.6 kcal/mol. In addition, in data set [2], the Tm was 48.1 °C.
In the case of GCATACGAAAGTAGTGC ((((((....))).))), the folding enthalpy in data set [1] was -24.1 kcal/mol. In data set [2], the Tm amounted to 44.6 °C.
In the same order, the values of GCATACGGAAACGTATGC (((((((....))))))) are -47.5 kcal/mol and 67.7 °C.
Consider GCATAGCCGAAAGGCTGC (((..(((....)))))), for which the folding enthalpy in data set [1] is -12.6 kcal/mol. Moreover, the Tm in data set [2] is 49.3 °C.
In the same order, the values of GCATAGCGAAAGCAAAGC ((.(.((....)).).)) are -9.49 kcal/mol and 32 °C.
Consider GCATAGCGAAAGCCAGGC ((.(.((....)).).)), for which the folding enthalpy in data set [1] was -12.3 kcal/mol. In data set [2], the Tm is 32.9 °C.
In the same order, the values of GCATAGCGAAAGCCATGC ((((.((....)).)))) are -28.5 kcal/mol and 53.3 °C.
With GCATAGCGAAAGCTCGGC ((..(((....)))..)), the folding enthalpy in data set [1] was -16.2 kcal/mol. The Tm in data set [2] turned out to be 36.5 °C.
